Assay results published in ChEMBL document CHEMBL1152250, “Novel and orally active 5-(1,3,4-oxadiazol-2-yl)pyrimidine derivatives as selective FLT3 inhibitors” (Bioorg Med Chem Lett, 2008).

What was measured:
Liver microsomes = experiment: Metabolic stability in human liver microsomes assessed as intrinsic clearance; assay type: ADME, Microsome
Procedure, shortened: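 Pooled human liver microsomes (0.2 mg protein/mL) with test compound at 0.1 or 1 μmol/L, 5 mmol/L NADPH, 100 mmol/L phosphate buffer pH 7.4, 6 mmol/L MgCl2 and 0.1 mmol/L EDTA. Cosolvent was DMSO (0.01 or 0.001 vol%) or methanol (1 vol%). Incubated at 37 °C for a fixed time, n = 1 or 2. Stopped with CH3CN containing internal standard and analysed by LC-MS or LC-MS/MS. Intrinsic clearance calculated from percent remaining.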

[1] = biological target: T1, Receptor-type tyrosine-protein kinase FLT3 (Homo sapiens, UniProt P36888); experiment: Inhibition of GST-tagged FLT3 by ELISA
T1 sequence (P36888 whole entry): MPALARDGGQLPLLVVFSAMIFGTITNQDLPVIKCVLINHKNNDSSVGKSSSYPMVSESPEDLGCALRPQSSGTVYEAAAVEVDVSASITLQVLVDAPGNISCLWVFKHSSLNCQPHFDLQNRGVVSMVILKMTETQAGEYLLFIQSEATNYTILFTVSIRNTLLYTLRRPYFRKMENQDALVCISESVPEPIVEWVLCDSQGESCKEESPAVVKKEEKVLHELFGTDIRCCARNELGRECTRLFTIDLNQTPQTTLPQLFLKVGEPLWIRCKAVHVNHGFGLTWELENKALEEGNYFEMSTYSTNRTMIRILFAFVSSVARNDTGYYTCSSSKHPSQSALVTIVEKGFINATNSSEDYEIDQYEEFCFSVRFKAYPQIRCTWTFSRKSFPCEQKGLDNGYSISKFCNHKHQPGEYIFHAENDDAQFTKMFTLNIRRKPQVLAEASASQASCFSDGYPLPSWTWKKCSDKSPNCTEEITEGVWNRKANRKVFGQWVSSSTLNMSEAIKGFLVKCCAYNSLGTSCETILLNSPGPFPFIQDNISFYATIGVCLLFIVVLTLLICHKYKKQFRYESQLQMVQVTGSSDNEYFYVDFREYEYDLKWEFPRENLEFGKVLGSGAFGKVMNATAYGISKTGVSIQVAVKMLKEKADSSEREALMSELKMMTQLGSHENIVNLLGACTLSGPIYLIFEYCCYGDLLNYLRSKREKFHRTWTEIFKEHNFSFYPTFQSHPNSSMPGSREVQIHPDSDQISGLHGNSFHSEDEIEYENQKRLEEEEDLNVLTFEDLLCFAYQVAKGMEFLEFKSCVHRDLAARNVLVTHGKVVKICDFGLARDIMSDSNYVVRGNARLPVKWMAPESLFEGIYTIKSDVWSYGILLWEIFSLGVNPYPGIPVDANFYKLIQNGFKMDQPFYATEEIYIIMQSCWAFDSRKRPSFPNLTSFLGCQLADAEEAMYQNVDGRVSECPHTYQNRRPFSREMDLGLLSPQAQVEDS

MOLM-13 [2] = experiment: Antiproliferative activity against human MOLM13 cells after 72 hrs by WST-1 assay; assay type: functional; conditions: MOLM-13, 72 h
Procedure, shortened: (§1)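 Cells kept in RPMI1640 with 10% heat-inactivated FBS, 1% penicillin and 1% streptomycin, seeded in 96-well plates and exposed to test compounds for 72 h. Viability read with WST-1 reagent. GI50 is the mean ± SEM of three experiments.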

Mus musculus [3] = experiment: Toxicity to human MOLM13 cells xenografted SCID mouse assessed as mortality at 50 mg/kg, po bid after 5 days; assay type: organism-based, MOLM-13; parameters: dose 50 mg/kg, route oral; conditions: in vivo, 120 h
Procedure, shortened: (§2)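 MOLM-13 cells implanted subcutaneously in SCID mice. Compound given orally twice daily for 5 days at 50, 100 or 200 mg/kg, alongside an untreated control group. Mortality was scored per dose group, together with tumor volume as treated/control ratio and relative to day-0 volume.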

MOLM-13 [4] = experiment: Antitumor activity against human MOLM13 cells xenografted in SCID mouse assessed as minimal tumor volume ratio at 50 mg/kg, po bid treated for 5 days measured after 7 days relative to control; assay type: functional
Procedure, shortened: (§3)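 SCID mice bearing subcutaneous MOLM-13 xenografts, 5 per group, dosed orally b.i.d. for 5 days. […] is the mean tumour volume ratio, treated to control. Regression is the mean tumour volume relative to the initial volume on day 0. Mortality and body weight were also recorded.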

[5] = Antiproliferative activity against human ML1 cells after 72 hrs by WST-1 assay; assay type: functional; conditions: ML1, 72 h; procedure, shortened: as §1
[6] = Antiproliferative activity against human HMC1 cells expressing FLT3-delta599 mutant after 72 hrs by WST-1 assay; assay type: functional; conditions: HMC1, 72 h; procedure, shortened: as §1
[7] = Antiproliferative activity against human HMC1 cells expressing FLT-D835Y mutant after 72 hrs by WST-1 assay; assay type: functional; conditions: HMC1, 72 h; procedure, shortened: as §1
Mus musculus [8] = experiment: Toxicity to human MOLM13 cells xenografted SCID mouse assessed as body weight loss at 200 mg/kg, po bid after 5 days; assay type: organism-based, MOLM-13; parameters: dose 200 mg/kg, route oral; conditions: in vivo, 120 h; procedure, shortened: as §3
MOLM-13 [9] = experiment: Antitumor activity against human MOLM13 cells xenografted in SCID mouse assessed as minimal regressive tumor volume ratio at 50 mg/kg, po bid treated for 5 days measured after 7 days relative to control; assay type: functional; procedure, shortened: as §3
MOLM-13 [10] = experiment: Antitumor activity against human MOLM13 cells xenografted in po dosed SCID mouse assessed as regression tumor volume ratio administered bid for 5 days; assay type: functional, organism-based; procedure, shortened: as §3
MOLM-13 [11] = experiment: Antitumor activity against human MOLM13 cells xenografted in po dosed SCID mouse assessed as tumor volume ratio administered bid for 5 days; assay type: functional, organism-based; procedure, shortened: as §3
Mus musculus [12] = experiment: Toxicity to human MOLM13 cells xenografted SCID mouse assessed as mortality at 100 mg/kg, po bid after 5 days; assay type: organism-based, MOLM-13; parameters: dose 100 mg/kg, route oral; conditions: in vivo, 120 h; procedure, shortened: as §2
MOLM-13 [13] = experiment: Antitumor activity against human MOLM13 cells xenografted in SCID mouse assessed as minimal regressive tumor volume ratio at 100 mg/kg, po bid treated for 5 days measured after 7 days relative to control; assay type: functional; procedure, shortened: as §3
MOLM-13 [14] = experiment: Antitumor activity against human MOLM13 cells xenografted in SCID mouse assessed as minimal tumor volume ratio at 100 mg/kg, po bid treated for 5 days measured after 7 days relative to control; assay type: functional; procedure, shortened: as §3

Row | SMILES | clearance (Liver microsomes) | GI50 (MOLM-13 [2]) | further results
1 | CCOc1nc(NCCc2ccncc2)ncc1-c1nnc(C2CC2)o1 | 23.3 mL/min/kg | 263 nM | IC50 [1]: 80 nM
2 | CCCNc1nc(NCCc2ccncc2)ncc1-c1nnc(CN(C)C)o1 | 183 mL/min/kg | 73 nM | Activity (Mus musculus [3]): Non-toxic; T/C (MOLM-13 [4]): 0.45
3 | Oc1ccc(CCNc2ncc(-c3nnc(C4CC4)o3)c(Nc3ccccc3)n2)cc1 | 85 mL/min/kg | 44 nM | 
4 | c1cc(CCNc2ncc(-c3nnc(CN4CCNCC4)o3)c(NC3CCC3)n2)ccn1 | 105 mL/min/kg | 50 nM | 
5 | Cc1ccccc1Nc1nc(NCCc2ccncc2)ncc1-c1nnc(C2CC2)o1 | 217 mL/min/kg | 40 nM | IC50 [1]: 134 nM
6 | [O-][n+]1ccc(CCNc2ncc(-c3nnc(C4CC4)o3)c(Nc3ccccc3)n2)cc1 | 3.33 mL/min/kg | 3610 nM | 
7 | CCCNc1nc(NCCc2ccncc2)ncc1-c1nnc(CN2CCN(C)CC2)o1 | 81.7 mL/min/kg | 19 nM | GI50 [5]: > 10000 nM; GI50 [6]: 37 nM; Activity (Mus musculus [3]): Non-toxic; GI50 [7]: 31 nM; Activity (Mus musculus [8]): Non-toxic
8 | CCCNc1nc(NCCc2ccncc2)ncc1-c1nnc(CO)o1 | 35 mL/min/kg | 56 nM | GI50 [5]: 5960 nM; GI50 [6]: 76 nM; GI50 [7]: 116 nM
9 | Cc1cc(CCNc2ncc(-c3nnc(C4CC4)o3)c(Nc3ccccc3)n2)ccn1 | 367 mL/min/kg | 137 nM | 
10 | CCNc1nc(NCCc2ccncc2)ncc1-c1nnc(CN2CCN(C)CC2)o1 | 45 mL/min/kg | 102 nM | GI50 [5]: > 10000 nM; GI50 [6]: 114 nM; Activity (Mus musculus [3]): Non-toxic; GI50 [7]: 63 nM; T/C (MOLM-13 [4]): 0.24; Activity (Mus musculus [8]): Non-toxic
11 | Oc1cc(CCNc2ncc(-c3nnc(C4CC4)o3)c(Nc3ccccc3)n2)ccn1 | 41.7 mL/min/kg | 113 nM | 
12 | CC(C)Nc1nc(NCCc2ccncc2)ncc1-c1nnc(CN2CCNCC2)o1 | 25 mL/min/kg | 49 nM | 
13 | CS(=O)(=O)CCNc1nc(NCCc2ccncc2)ncc1-c1nnc(C2CC2)o1 |  | 588 nM | IC50 [1]: 515 nM
14 | CCNc1nc(NCCc2ccncc2)ncc1-c1nnc(CN2C[C@@H](C)N[C@@H](C)C2)o1 | 13.3 mL/min/kg | 94 nM | GI50 [5]: > 10000 nM; Ratio (MOLM-13 [9]): 1.39; GI50 [6]: 74 nM; Activity (Mus musculus [3]): Non-toxic; Activity (MOLM-13 [10]): Dose-dependent effect; Activity (MOLM-13 [11]): Dose-dependent effect; GI50 [7]: 48 nM; Activity (Mus musculus [12]): Non-toxic; Ratio (MOLM-13 [13]): 0.12; T/C (MOLM-13 [4]): 0.2; Activity (Mus musculus [8]): Non-toxic; T/C (MOLM-13 [14]): 0.014
15 | FCCCNc1nc(NCCc2ccncc2)ncc1-c1nnc(CN2CCNCC2)o1 | 1.67 mL/min/kg | 99 nM | 
16 | c1ccc(Nc2nc(NCCc3ccncc3)ncc2-c2nnc(C3CC3)o2)cc1 | 317 mL/min/kg | 40 nM | IC50 [1]: 47 nM
17 | OCCNc1nc(NCCc2ccncc2)ncc1-c1nnc(C2CC2)o1 | 20 mL/min/kg | 123 nM | IC50 [1]: 63 nM
18 | COc1cc(CCNc2ncc(-c3nnc(C4CC4)o3)c(Nc3ccccc3)n2)ccn1 |  | 999 nM | 

Row | SMILES | clearance (Liver microsomes) | GI50 (MOLM-13 [2]) | further results
19 | c1ccc(Nc2nc(NCCc3ccncn3)ncc2-c2nnc(C3CC3)o2)cc1 | 73.3 mL/min/kg | 775 nM | 
20 | Oc1ccc(Nc2nc(NCCc3ccncc3)ncc2-c2nnc(C3CC3)o2)cc1 |  | 3.2 nM | IC50 [1]: 4.8 nM
21 | CCCOc1nc(NCCc2ccncc2)ncc1-c1nnc(CN2CCN(C)CC2)o1 | 11.7 mL/min/kg | 308 nM | 
22 | CN1CCN(Cc2nnc(-c3cnc(NCCc4ccncc4)nc3NCC3CC3)o2)CC1 | 86.7 mL/min/kg | 52 nM | 
23 | CCCNc1nc(NCCc2cccs2)ncc1-c1nnc(C)o1 |  |  | IC50 [1]: 373 nM
24 | CCCNc1nc(NCCc2ccncc2)ncc1-c1nnc(CN2C[C@@H](C)N[C@@H](C)C2)o1 | 115 mL/min/kg | 43 nM | 
25 | CCCNc1nc(NCCc2ccncc2)ncc1-c1nnc(CN2CCN(C(C)=O)CC2)o1 | 137 mL/min/kg | 66 nM | 
26 | Cc1ccc(Nc2nc(NCCc3ccncc3)ncc2-c2nnc(C3CC3)o2)cc1 | 183 mL/min/kg | 23 nM | IC50 [1]: 106 nM
27 | CNc1nc(NCCc2ccncc2)ncc1-c1nnc(CN2CCN(C)CC2)o1 | 1.67 mL/min/kg | 262 nM | 
28 | c1ccc(Nc2nc(NCCc3ccncc3)ncc2-c2nnc(CN3CCNCC3)o2)cc1 | 38.3 mL/min/kg | 74 nM | 
29 | CCCNc1nc(NCCc2ccncc2)ncc1-c1nnc(CN2CCOCC2)o1 | 167 mL/min/kg | 43 nM | 
30 | CCCNc1nc(NCCc2ccncc2)ncc1-c1nnc(CNCCN(C)C)o1 | 50 mL/min/kg | 78 nM | 
31 | CCCNc1nc(NCCc2ccncc2)ncc1-c1nnc(CN2CCN(CCO)CC2)o1 | 50 mL/min/kg | 57 nM | 
32 | Nc1ccc(CCNc2ncc(-c3nnc(C4CC4)o3)c(Nc3ccccc3)n2)cc1 | 68.3 mL/min/kg | 287 nM | 
33 | Oc1cccc(Nc2nc(NCCc3ccncc3)ncc2-c2nnc(C3CC3)o2)c1 | 267 mL/min/kg | 10 nM | IC50 [1]: 34 nM
34 | CNc1nc(NCCc2ccncc2)ncc1-c1nnc(C2CC2)o1 | 20 mL/min/kg | 139 nM | IC50 [1]: 35 nM
35 | N#Cc1cc(CCNc2ncc(-c3nnc(C4CC4)o3)c(Nc3ccccc3)n2)ccn1 |  | 10000 nM | 
36 | CCCNc1nc(NCCc2ccncc2)ncc1-c1nnc(CN2CCC(N)CC2)o1 | 50 mL/min/kg | 74 nM | 
